The results in this text go back to ChEMBL document CHEMBL3621201, “Improving the Selectivity of Engineered Protease Inhibitors: Optimizing the P2 Prime Residue Using a Versatile Cyclic Peptide Library” (J Med Chem, 2015).

One test addresses Plasminogen (Homo sapiens, UniProt P00747). Briefly: Inhibition of plasmin (unknown origin) at 50 uM using Ac-RM(O2)YRpNA substrate by spectrophotometry method.
The target in test [1] is Serine protease 1 (Homo sapiens) (UniProt P07477). As to the kind of experiment: Inhibition of beta-trypsin (unknown origin) at 25 nM using Bz-FVRpNA substrate by spectrophotometry method.
Chain of Serine protease 1 (Homo sapiens) (P07477 whole entry): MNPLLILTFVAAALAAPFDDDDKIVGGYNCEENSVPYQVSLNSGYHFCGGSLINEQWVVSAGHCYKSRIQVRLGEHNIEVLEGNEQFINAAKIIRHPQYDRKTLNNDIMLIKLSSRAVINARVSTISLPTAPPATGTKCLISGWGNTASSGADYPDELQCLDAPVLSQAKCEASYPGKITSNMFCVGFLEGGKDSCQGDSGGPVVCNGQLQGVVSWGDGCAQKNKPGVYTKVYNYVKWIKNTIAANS
Another test concerns the target Trypsin (Homo sapiens, UniProt P07477+P07478+P35030). Briefly: Inhibition of trypsin (unknown origin). In kind it is protein assay.
The target in test [2] is Coagulation factor XI (Homo sapiens) (UniProt P03951). As to the kind of experiment: Inhibition of factor 11a (unknown origin) at 10 uM using Bz-FVRpNA substrate by spectrophotometry method.
Chain of Coagulation factor XI (Homo sapiens) (P03951 19-387 limits assumed): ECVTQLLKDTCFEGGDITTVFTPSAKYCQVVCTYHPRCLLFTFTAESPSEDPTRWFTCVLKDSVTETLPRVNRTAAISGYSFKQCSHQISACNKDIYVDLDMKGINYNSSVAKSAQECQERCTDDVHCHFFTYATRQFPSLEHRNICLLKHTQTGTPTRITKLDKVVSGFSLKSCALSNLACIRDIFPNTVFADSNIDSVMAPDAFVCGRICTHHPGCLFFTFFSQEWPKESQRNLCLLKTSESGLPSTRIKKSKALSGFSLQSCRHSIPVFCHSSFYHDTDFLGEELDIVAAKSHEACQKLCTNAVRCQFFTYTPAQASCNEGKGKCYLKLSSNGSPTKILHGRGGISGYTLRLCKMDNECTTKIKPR
Chain of Coagulation factor XI (Homo sapiens) (P03951 388-625 limits assumed): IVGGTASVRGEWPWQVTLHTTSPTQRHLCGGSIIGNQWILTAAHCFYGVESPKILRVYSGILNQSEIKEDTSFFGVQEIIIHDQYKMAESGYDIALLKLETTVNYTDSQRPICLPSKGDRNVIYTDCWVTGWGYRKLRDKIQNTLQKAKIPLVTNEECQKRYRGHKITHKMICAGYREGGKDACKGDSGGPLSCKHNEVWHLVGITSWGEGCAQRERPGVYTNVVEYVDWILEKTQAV
The next test is filed under the species Homo sapiens. Briefly: Inhibition of alpha chymotrypsin (unknown origin) at 25 uM using Ac-GRPY-pNA by spectrophotometry method.
The target of test [3] is T1, Suppressor of tumorigenicity 14 protein (Homo sapiens) (UniProt Q9Y5Y6).
T1 sequence (whole entry): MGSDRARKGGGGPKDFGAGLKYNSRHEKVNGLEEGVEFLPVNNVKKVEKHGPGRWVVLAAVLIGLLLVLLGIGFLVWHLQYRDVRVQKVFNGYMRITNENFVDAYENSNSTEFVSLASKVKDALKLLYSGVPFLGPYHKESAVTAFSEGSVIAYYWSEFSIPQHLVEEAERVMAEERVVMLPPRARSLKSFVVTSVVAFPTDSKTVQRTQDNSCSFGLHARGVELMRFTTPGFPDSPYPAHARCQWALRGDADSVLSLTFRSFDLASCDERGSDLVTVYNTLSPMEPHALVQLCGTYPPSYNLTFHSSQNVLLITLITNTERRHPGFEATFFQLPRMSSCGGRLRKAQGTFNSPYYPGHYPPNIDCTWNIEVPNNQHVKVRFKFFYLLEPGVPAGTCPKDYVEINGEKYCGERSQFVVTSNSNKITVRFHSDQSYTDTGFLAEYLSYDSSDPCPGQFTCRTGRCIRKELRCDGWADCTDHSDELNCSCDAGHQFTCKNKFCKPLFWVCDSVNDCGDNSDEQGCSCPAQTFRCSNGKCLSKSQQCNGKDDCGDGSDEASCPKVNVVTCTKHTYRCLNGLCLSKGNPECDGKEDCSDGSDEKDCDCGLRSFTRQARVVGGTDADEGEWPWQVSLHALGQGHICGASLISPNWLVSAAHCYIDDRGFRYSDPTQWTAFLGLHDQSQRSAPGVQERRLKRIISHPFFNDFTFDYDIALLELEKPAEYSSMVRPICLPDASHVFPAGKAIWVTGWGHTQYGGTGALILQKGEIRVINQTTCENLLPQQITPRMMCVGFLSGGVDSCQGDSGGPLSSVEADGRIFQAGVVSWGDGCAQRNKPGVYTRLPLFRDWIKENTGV
As to the kind of experiment: Inhibition of matriptase (unknown origin) at 10 uM using Ac-RQFRpNA substrate by spectrophotometry method.

The next test concerns the target T2, Kallikrein-5 (Homo sapiens, UniProt Q9Y337).
T2 sequence (Q9Y337 whole entry): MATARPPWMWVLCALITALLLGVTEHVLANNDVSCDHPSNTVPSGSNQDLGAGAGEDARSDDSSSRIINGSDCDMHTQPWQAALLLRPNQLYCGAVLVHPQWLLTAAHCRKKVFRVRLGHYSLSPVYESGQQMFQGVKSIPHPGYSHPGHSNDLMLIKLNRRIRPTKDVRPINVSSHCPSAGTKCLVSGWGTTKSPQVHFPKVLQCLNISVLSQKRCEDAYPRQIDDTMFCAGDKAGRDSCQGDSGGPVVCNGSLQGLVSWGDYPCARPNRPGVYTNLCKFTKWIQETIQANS
Briefly: Inhibition of KLK5 (unknown origin) expressed in Pichia pastoris X33 using Ac-YRSR-pNA by spectrophotometry method. The procedure, abridged: (§1)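 Inhibition constants were measured in 0.1 M Tris pH 8.0, 0.1 M NaCl, 0.005% Triton X-100 with 100 µM peptide-pNA substrate. Protease-specific additives were also included. Absorbance at 405 nm was read every 10 s over 300 s. Rates were compared with no-inhibitor controls, and Morrison Ki was fitted by non-linear regression.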

The target in another test is Kallikrein-4 (Homo sapiens, UniProt Q9Y5K2). As to the kind of experiment: Inhibition of KLK4 (unknown origin) expressed in Sf9 cells at 25 nM using FVQRpNA substrate by spectrophotometry method.
Chain of Kallikrein-4 (Q9Y5K2 whole entry): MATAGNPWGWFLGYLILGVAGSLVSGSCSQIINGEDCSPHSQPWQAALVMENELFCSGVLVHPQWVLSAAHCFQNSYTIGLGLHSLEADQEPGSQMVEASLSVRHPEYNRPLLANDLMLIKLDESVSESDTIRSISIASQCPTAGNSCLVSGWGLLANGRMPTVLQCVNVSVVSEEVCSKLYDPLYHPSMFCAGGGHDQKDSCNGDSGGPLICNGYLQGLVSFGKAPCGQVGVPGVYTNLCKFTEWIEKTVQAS
Test [4] addresses T3, Coagulation factor XII (Homo sapiens) (UniProt P00748).
T3 sequence (whole entry): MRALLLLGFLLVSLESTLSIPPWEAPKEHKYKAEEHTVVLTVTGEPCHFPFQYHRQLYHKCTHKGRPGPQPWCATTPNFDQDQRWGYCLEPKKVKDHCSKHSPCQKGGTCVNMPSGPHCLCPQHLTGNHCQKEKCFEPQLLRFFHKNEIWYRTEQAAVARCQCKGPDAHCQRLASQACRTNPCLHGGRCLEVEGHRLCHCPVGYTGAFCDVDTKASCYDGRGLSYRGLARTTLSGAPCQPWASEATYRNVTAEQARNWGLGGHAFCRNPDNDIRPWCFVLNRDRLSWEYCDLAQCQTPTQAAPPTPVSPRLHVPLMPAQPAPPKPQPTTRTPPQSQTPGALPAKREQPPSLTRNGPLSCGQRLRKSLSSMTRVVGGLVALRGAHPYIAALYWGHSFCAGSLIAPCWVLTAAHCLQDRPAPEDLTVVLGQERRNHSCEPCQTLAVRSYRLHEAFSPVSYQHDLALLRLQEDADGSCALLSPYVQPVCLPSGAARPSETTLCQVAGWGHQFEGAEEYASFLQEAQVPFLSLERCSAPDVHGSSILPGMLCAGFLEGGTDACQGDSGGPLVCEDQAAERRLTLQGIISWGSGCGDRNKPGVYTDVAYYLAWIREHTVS
As to the kind of experiment: Inhibition of factor 12a-alpha (unknown origin) at 10 uM using Ac-QRFRpNA substrate by spectrophotometry method.

The target of another test is Kallikrein-7 (Homo sapiens, UniProt P49862). Briefly: Inhibition of KLK7 (unknown origin) expressed in Pichia pastoris X33 using KHLY-pNA substrate by spectrophotometry method. The essentials:
as §1

Activity calls are given as the source filed them. No cut-off for these calls is given here. Bridge positions count the residues as written; N and C are the ends. Peptide text beside a SMILES is read from it.

Chain of Kallikrein-7 (P49862 whole entry): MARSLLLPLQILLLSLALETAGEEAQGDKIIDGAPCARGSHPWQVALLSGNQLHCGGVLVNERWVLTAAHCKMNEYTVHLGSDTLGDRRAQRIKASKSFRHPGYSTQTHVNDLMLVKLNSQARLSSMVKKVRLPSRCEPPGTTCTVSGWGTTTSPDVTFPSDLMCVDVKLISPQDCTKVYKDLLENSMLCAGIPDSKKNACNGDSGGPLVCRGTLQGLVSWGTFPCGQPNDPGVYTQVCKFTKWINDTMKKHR
Chain of Plasminogen (P00747 97-580 limits assumed): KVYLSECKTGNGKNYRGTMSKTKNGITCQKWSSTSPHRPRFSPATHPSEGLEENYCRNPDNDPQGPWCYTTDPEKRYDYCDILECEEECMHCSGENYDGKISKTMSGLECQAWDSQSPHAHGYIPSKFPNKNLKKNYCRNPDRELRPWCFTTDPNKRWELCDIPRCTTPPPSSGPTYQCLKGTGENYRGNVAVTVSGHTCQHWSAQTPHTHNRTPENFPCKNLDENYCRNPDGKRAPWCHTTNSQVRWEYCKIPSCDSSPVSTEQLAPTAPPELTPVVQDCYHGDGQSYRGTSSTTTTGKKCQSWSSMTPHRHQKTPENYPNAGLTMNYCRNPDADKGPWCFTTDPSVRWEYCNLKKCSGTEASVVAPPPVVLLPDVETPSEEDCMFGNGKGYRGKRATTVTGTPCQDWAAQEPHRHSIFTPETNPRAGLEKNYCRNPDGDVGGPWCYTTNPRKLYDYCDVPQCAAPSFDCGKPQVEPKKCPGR
Chain of Plasminogen (P00747 581-810 limits assumed): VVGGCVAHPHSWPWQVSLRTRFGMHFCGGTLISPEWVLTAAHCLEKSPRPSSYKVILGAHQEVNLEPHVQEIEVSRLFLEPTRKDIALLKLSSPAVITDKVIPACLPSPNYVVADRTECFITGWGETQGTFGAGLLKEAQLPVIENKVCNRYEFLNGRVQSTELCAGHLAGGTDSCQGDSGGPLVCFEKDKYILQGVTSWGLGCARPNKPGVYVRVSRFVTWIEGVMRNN

With `CC[C@H](C)[C@@H]1NC(=O)[C@@H]2CCCN2C(=O)[C@@H]2CCCN2C(=O)[C@H]([C@@H](C)CC)NC(=O)[C@H](CO)NC(=O)[C@H](CCCNC(=N)N)NC(=O)[C@H]([C@@H](C)O)NC(=O)[C@@H]2CSSC[C@H](NC1=O)C(=O)N[C@@H](CC(N)=O)C(=O)N1CCC[C@H]1C(=O)N[C@@H](CC(N)=O)C(=O)NCC(=O)N[C@@H]([C@@H](C)O)C(=O)N2` (cyclo(CNPNGTCTRSIPPI); disulfide 1-7), the inhibition against Plasminogen came to 50%; in test [1] it was 80%; in test [2] it was 47%; in the test listed under Homo sapiens it was 60%; in test [3], 41%; in [4] it was 85%. Further, the Ki at Trypsin was 0.7 nM; at Kallikrein-5, 2.1 nM; at Kallikrein-7, 16.8 nM. Further, on Kallikrein-4, the inhibition result is “Active”.
